Measurements as given in paper PMC3326416 (Journal of the American Chemical Society, 2012).
Where “and” joins values, the source holds several entries; their conditions need not be identical. Equal entries are not always repeated. Entries after “also recorded” stand apart in the source; their conditions may differ.

Legend:
[1] = system: PME-1; details: acylation of active-site serine nucleophile; cited from earlier work
[2] = target: T1, PME-1 (Mus musculus, UniProt Q8BVQ5); assay: ABPP-SILAC in Neuro-2A cells, PME-1; type: cell-based; details: 100 nM, 2 h
T1 sequence (Q8BVQ5 1-386): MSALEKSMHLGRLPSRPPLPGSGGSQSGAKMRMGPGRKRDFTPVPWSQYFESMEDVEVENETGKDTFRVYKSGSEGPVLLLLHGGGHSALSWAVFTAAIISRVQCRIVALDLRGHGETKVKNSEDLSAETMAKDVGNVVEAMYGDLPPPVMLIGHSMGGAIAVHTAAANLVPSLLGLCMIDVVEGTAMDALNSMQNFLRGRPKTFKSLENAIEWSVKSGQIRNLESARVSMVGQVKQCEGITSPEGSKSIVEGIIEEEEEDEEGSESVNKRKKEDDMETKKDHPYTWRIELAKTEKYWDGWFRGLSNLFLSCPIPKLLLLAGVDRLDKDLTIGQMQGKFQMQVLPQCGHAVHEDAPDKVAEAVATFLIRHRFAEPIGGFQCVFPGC
Method in brief: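 Neuro-2A cells were grown in isotopically light or heavy amino acids: light cells got DMSO, heavy cells got test compound at 100 nM for 2 h. Proteomes were labelled with FP-biotin, mixed 1:1, avidin-enriched and analysed by LC/LC-MS/MS on an LTQ-Velos Orbitrap. Activity is the heavy:light MS1 ion ratio of tryptic peptides, reported as mean ± SEM over all peptides quantified per hydrolase.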

[3] = system: serine hydrolases; assay: Gel-based ABPP in situ in Neuro2A cells, off-target serine hydrolases; type: cell-based, mouse
Method in brief: (§1)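 Intact Neuro-2A cells were treated with test compound at 10–0.001 µM for 2 h. Membrane and soluble proteomes were then analysed by gel-based competitive ABPP, and IC50 was derived from the gel signal. Data are mean ± SEM, n = 3/group.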

[4] = target: T2, ABHD10 (Mus musculus, UniProt Q6PE15); assay: ABPP-SILAC in BW5147-derived mouse T-cell hybridoma cells, ABHD10; type: cell-based
T2 sequence (Q6PE15 44-297): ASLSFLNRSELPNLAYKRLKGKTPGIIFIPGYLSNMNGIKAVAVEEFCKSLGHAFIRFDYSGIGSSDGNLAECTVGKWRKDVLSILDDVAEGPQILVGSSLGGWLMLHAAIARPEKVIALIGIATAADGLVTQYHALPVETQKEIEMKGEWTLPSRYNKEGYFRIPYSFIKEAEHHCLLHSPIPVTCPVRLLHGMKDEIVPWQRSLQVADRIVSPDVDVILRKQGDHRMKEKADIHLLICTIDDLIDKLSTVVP
Method in brief: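 ABPP-SILAC in a second line, BW5147-derived mouse T-cell hybridoma cells. Cells were cultured in light or heavy amino acids and treated with DMSO or test compound. Proteomes were FP-biotin-labelled, combined 1:1, avidin-enriched and analysed by LC/LC-MS/MS. Serine hydrolase activity was quantified from heavy:light MS1 ratios of tryptic peptides.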

[5] = target: T2, ABHD10; assay: Gel-based ABPP in situ in Neuro2A cells, ABHD10; type: cell-based; details: single treatment, 250 nM
Method in brief: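 Neuro-2A cells received a single in situ treatment with test compound at 250 nM. ABHD10 activity was then followed by gel-based ABPP of cell proteomes over a period of up to 6 h after treatment.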

[6] = target: T2, ABHD10; assay: Competitive ABPP of Neuro2A proteomes; type: biochemical
[7] = target: T1, PME-1; assay: Gel-based ABPP in situ in Neuro2A cells, PME-1; type: cell-based; details: up to 10 µM, 2 h
Method in brief: as §1

[8] = target: T2, ABHD10; assay: ABPP-SILAC in Neuro-2A cells, ABHD10; type: cell-based

Row | inhibition of ABHD10 in second cell line [4] | time complete inhibition of ABHD10 was maintained [5] | selectivity for ABHD10 over ABHD6, PREP, PME-1, and other serine hydrolases [6] | IC50 ([6]; read-out: IC50 ABHD10, in vitro) | inhibition of PME-1 in situ [7] | inhibition of ABHD10 (ABPP-SILAC), in words ([8]; 100 nM, 2 h) | loss in ABHD10 activity ([8]; 100 nM, 2 h, ABPP-SILAC, ~40 serine hydrolase activities detected) [%] | inhibition of ABHD10 at higher concentration ([8]; 250 nM) | SMILES | inhibition of PME-1 in cells and mice [1] | disruption of PME-1 activity (ABPP-SILAC) [2] | concentration at which off-targets are detected [3] [µM]
1 |  |  |  |  |  |  |  |  | COC(=O)N1C(=O)[C@](c2ccccc2)(C2CCCC2)N1C(=O)OC [ABL127] | irreversibly inhibit | complete and selective disruption; also recorded: selective inhibition | 
2 | complete and selective inhibition | at least 6 h | at least 40 fold | ~30 nM and 30 nM | no significant inhibition | selective inhibition | > 95 | complete and selective inhibition | CCC1(c2ccc(C)cc2)C(=O)N(C(=O)OC(C)C)N1C(=O)OC(C)C (centres unmarked) [ABL303] |  |  | ≥ 1
